“Also recorded” adds a separate entry of the source. Where a name gives a salt, the structure may show the parent alone. Where only a bound is given, the exact number is not on record here.

The target in one data set is human DAT (hDAT) WT (Homo sapiens, UniProt Q01959). Briefly: [3H]DA uptake inhibition in COS7 cells transiently expressing DAT WT. In kind it is cell-based.
A further data set relates to mice. The note with it: previous studies; cited from earlier work.
Data set [1] has as its system Swiss Webster mice. Briefly: Drug discrimination, mice trained to discriminate cocaine from saline. In kind it is in vivo, mouse. The following applies: for overall group response rate, % of control performance: mice, drug discrimination sessions, all doses tested.
Data set [2] can be described thus: Phase I metabolic stability in mouse liver microsomes. In kind it is in vitro ADME. The following applies: mouse liver microsomes with and without NADPH. The procedure, abridged: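 Test compound at 10 uM final was incubated in triplicate with 0.5 mg/mL mouse liver microsomes in 100 mM potassium phosphate, pH 7.4. The NADPH regenerating system contained 1.3 mM NADPH, 3.3 mM glucose 6-phosphate, 3.3 mM MgCl2, 0.4 U/mL glucose-6-phosphate dehydrogenase and sodium citrate. Reactions were started by adding microsomes, with cofactor-free controls. Percent remaining over time was measured by LC/MS/MS; mean ± S.E.M., n=3 per time point.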

Data set [3] has as its system Swiss Webster mice. The experiment in a line: Locomotor activity in mice. The data set is classed as in vivo, mouse. The following applies: i.p., 1 h session; for effect on locomotor activity: cocaine 5–40 mg/kg, 10a 3–56 mg/kg.

Sequence of human DAT (hDAT) WT (Q01959 whole entry): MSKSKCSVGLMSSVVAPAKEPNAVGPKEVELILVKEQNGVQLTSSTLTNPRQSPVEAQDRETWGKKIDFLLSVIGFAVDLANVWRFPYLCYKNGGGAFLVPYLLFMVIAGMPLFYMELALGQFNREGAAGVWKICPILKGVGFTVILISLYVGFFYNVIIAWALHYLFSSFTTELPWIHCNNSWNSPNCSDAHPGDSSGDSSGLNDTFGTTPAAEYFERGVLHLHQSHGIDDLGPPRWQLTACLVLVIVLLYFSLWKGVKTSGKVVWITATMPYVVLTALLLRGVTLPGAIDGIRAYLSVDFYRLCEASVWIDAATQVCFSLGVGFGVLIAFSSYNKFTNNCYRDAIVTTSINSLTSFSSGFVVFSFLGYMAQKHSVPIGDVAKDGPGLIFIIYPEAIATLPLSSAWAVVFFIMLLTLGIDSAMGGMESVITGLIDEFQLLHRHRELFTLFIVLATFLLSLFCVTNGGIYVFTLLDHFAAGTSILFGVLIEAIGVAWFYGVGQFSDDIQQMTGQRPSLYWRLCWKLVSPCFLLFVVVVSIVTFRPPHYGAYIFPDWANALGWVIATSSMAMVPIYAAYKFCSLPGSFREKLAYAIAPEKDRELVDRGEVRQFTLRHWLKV

With `CN(C)CCN1C2CCC1CC(NC(c1ccc(F)cc1)c1ccc(F)cc1)C2` (stereo not shown) [10b, N-(Bis(4-fluorophenyl)methyl)-8-(2-(dimethylamino)ethyl)-8-azabicyclo[3.2.1]octan-3-amine Oxalate], the “DA uptake inhibition potency relative to cocaine (times higher)” value at human DAT (hDAT) WT is given as greater than 4.
For `Cc1ccc(-c2cc(C3C(c4ccc(Cl)cc4)CC4CCC3N4C)on2)cc1` (stereo not shown) [compound 6], the “stimulation of locomotor activity” value in the data set with mice is listed as “does stimulate locomotion”.
As for `CN(C)CCN1C2CCC1CC(OC(c1ccc(F)cc1)c1ccc(F)cc1)C2` (stereo not shown) [10a, 2-(3-(bis(4-fluorophenyl)methoxy)-8-azabicyclo[3.2.1]octan-8-yl)-N,N-dimethylethanamine Oxalate], in the data set on Swiss Webster mice [1] (mice trained with cocaine 10 mg/kg vs saline, 5 or 30 min pretreatment), the “substitution for cocaine discriminative stimulus” value is listed as “failed to substitute for cocaine; also recorded: did not generalize to the cocaine discriminative stimulus”. Moreover, the “overall group response rate, % of control performance” value in the data set with Swiss Webster mice [1] is no less than 50%. Further, the “Phase I metabolic stability” value in data set [2] is “complete stability under all conditions”. For the same molecule, in the data set on Swiss Webster mice [3], the “effect on locomotor activity” value is “None of the doses of 10a significantly increased activity counts more than vehicle; also recorded: failed to produce a significant increase in locomotor activity; also recorded: did not significantly increase locomotor activity”. On human DAT (hDAT) WT, the “DA uptake inhibition potency relative to cocaine (times higher)” value is recorded as greater than 4.
As to `NCCc1ccc(O)c(O)c1` [Dopamine, reference compound], at human DAT (hDAT) WT (read-out: DAT WT, Dopamine (kM), [3H]DA uptake, COS7 cells transiently expressing DAT WT, mean [s.e.m. interval]), the Km stood at 999 nM.
Consider `CN1[C@H]2CC[C@@H]1[C@@H](c1cc(-c3ccccc3)no1)[C@H](OC(c1ccc(F)cc1)c1ccc(F)cc1)C2` [S-(+)-19a, S-(+)-2β-(3-Phenylisoxazol-5-yl)-3α-[bis(4-fluorophenyl)methoxy]tropane], for which the Ki at human DAT (hDAT) WT (read-out: DAT WT Ki, [3H]DA uptake inhibition, COS7 cells transiently expressing DAT WT, mean [s.e.m. interval]) was 212 nM.
Take `Cc1ccc(C2CC3CCC(C2c2cc(-c4ccc(Cl)cc4)no2)N3C)cc1` (stereo not shown) [compound 5]: the “stimulation of locomotor activity” value with mice is “fails to stimulate locomotor activity in mice”.
With `COC(=O)[C@H]1[C@@H](OC(=O)c2ccccc2)C[C@@H]2CC[C@H]1N2C` [compound 1, cocaine, reference compound], the “overall group response rate, % of control performance” value in the data set on Swiss Webster mice [1] was no less than 50%. Moreover, in the data set on Swiss Webster mice [3] (20 and 40 mg/kg), the “maximum locomotor activity, % of activity counts compared to vehicle” value is “≈ 300%”. Also, the “effect on locomotor activity” value in the data set with Swiss Webster mice [3] is recorded as “dose-dependently increased locomotion”.

(Values after PMC5746459 (Journal of medicinal chemistry, 2017).)
